Source: ChEMBL document CHEMBL1641511, “Microwave-assisted synthesis of quinoline, isoquinoline, quinoxaline and quinazoline derivatives as CB2 receptor agonists” (Bioorg Med Chem, 2011)
Calls of active or inactive are those of the source. How the calls were made is not given here.

Columns and labels:
[1] = molecular target: Cannabinoid receptor 2 (Homo sapiens) (UniProt P34972); assay: Agonist activity at human recombinant cannabinoid CB2 receptor expressed in CHO cells by [35S]GTPgammaS binding assay relative to HU-210; assay type: functional, cell-based
Outline: (§1)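 hCB2 [35S]GTPγS binding concentration–response curves, run only for ligands giving over 50% relative activity at 10 µM. logEC50 and Emax come from nonlinear regression fitted to a sigmoidal concentration–response equation. Emax is given as percent of the 10 nM HU-210 response. Mean SEM of at least three experiments in duplicate.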

[2] = molecular target: Cannabinoid receptor 1 (Rattus norvegicus) (UniProt P20272); assay: Antagonist activity at rat cannabinoid CB1 receptor in Wistar rat cerebellar membranes at 10 uM by [35S]GTPgammaS binding assay; assay type: functional, cell membranes; conditions: Cerebellum, Membrane
Outline: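 Uses non-recombinant rat cerebellar membrane fractions as the CB1 source, with [35S]GTPγS binding. Ligand screened at 10 µM for its ability to antagonize the agonist response to 10 nM HU-210.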

[3] = molecular target: Cannabinoid receptor 2 (Homo sapiens) (UniProt P34972); assay: Agonist activity at human recombinant cannabinoid CB2 receptor expressed in CHO cells by [35S]GTPgammaS binding assay; assay type: functional, cell-based; outline: as §1
[4] = molecular target: Cannabinoid receptor 2 (Homo sapiens) (UniProt P34972); assay: Agonist activity at human recombinant cannabinoid CB2 receptor expressed in CHO cells at 10 uM by [35S]GTPgammaS binding assay; assay type: functional, cell-based
Outline: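 Single-point screen for G-protein activation at hCB2 with [35S]GTPγS binding, ligand at 10 µM. Response given relative to the 10 nM HU-210 agonist response, in percent. Mean SEM of at least three experiments, each done in duplicate.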

[5] = molecular target: Cannabinoid receptor 1 (Rattus norvegicus) (UniProt P20272); assay: Antagonist activity at rat cannabinoid CB1 receptor in Wistar rat cerebellar membranes by [35S]GTPgammaS binding assay; assay type: functional, cell membranes; conditions: Cerebellum, Membrane
Outline: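 Non-recombinant rat cerebellar membrane fractions, [35S]GTPγS binding. Compounds screened at a single concentration for their ability to antagonise the response to 10 nM HU-210 agonist.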

Chain of Cannabinoid receptor 2 (Homo sapiens) (P34972 whole entry): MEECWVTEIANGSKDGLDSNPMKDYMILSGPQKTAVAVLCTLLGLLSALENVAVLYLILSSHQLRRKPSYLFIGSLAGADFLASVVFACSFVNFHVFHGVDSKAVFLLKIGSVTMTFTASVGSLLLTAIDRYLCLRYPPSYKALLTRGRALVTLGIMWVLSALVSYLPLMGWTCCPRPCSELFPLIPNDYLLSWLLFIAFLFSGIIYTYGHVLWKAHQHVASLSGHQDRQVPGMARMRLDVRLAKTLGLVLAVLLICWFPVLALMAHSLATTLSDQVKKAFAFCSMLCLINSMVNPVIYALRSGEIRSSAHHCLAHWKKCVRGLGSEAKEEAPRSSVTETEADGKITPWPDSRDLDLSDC
Chain of Cannabinoid receptor 1 (Rattus norvegicus) (P20272 whole entry): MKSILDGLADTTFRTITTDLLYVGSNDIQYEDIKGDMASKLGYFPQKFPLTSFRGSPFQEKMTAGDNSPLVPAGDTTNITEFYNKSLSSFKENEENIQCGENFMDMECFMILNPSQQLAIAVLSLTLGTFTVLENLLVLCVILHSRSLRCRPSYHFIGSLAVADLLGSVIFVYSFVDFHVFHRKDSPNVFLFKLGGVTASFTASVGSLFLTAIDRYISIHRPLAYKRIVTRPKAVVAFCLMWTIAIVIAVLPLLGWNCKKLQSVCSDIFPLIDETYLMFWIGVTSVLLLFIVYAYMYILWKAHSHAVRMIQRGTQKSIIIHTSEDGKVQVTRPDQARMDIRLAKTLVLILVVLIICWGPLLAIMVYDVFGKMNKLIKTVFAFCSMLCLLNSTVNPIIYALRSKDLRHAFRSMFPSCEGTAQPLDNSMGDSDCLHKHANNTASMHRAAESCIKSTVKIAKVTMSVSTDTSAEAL

Compound	Activity [2]	Activity [4] [%]	Emax [1] [%]	pEC50 [3]	logEC50 [5]
COc1ccccc1Nc1ccc2ccccc2n1	inactive	69	102	5.3	
c1ccc(Sc2nccc3ccccc23)cc1	inactive	33			
c1ccc(Oc2cnc3ccccc3c2)cc1	inactive	17			
c1ccc(Sc2ccc3ccccc3n2)cc1	inactive	47	61	5.4	
Clc1ccccc1Nc1ccc2ccccc2n1	inactive	56	91	5.2	
COc1ccccc1NC(=O)c1cnc(Nc2cccc(C(F)(F)F)c2)c2ccccc12	inactive	1			
FC(F)(F)c1ccccc1Nc1nccc2ccccc12	inactive	43			
O=C(NCC1CCCCC1)c1cnc(Nc2cccc(C(F)(F)F)c2)c2ccccc12	inactive	58	67	5.8	
FC(F)(F)c1ccccc1Nc1ccc2ccccc2n1	inactive	63	103	5.2	
FC(F)(F)c1cccc(Nc2ccc3ccccc3n2)c1	inactive	64	65	5.9	
Brc1cccc(Nc2ccc3ccccc3n2)c1	inactive	64	69	5.7	
FC(F)(F)c1cccc(Nc2cnc3ccccc3n2)c1	inactive	52	69	5.4	
O=C(NCc1ccccc1)c1cc2ccccc2c(Nc2cccc(C(F)(F)F)c2)n1	inactive	0			
COc1cccc(Nc2ccc3ccccc3n2)c1	inactive	50	61	5.6	
FC(F)(F)c1cccc(Nc2ncnc3ccccc23)c1	inactive	68	79	5.6	
c1ccc(Nc2ncnc3ccccc23)cc1	inactive	10			
FC(F)(F)c1cccc(Nc2ncc3ccccc3n2)c1	inactive	53	67	5.5	

Compound	Activity [2]	Activity [4] [%]	Emax [1] [%]	pEC50 [3]	logEC50 [5]
c1ccc(Nc2ccnc3ccccc23)cc1	inactive	9			
c1ccc(Nc2nccc3ccccc23)cc1	inactive	7			
O=C(NCC1CCCCC1)c1cc2ccccc2c(Nc2cccc(C(F)(F)F)c2)n1	inactive	-2			
FC(F)(F)c1cccc(Nc2ccnc3ccccc23)c1	inactive	50	58	5.5	
Clc1ccc(Nc2ccc3ccccc3n2)cc1	inactive	75	80	5.7	
O=C(c1cnc(Nc2cccc(C(F)(F)F)c2)c2ccccc12)N1CCOCC1		76	75	7.8	5
FC(F)(F)c1cccc(Nc2nccc3ccccc23)c1	inactive	102	124	5.8	
COC(=O)c1cc2ccccc2c(Nc2cccc(C(F)(F)F)c2)n1	inactive	4			
O=C(NC1CCCCC1)c1cnc(Nc2cccc(C(F)(F)F)c2)c2ccccc12	inactive	54	73	5.7	
COc1ccc(Nc2ccc3ccccc3n2)cc1	inactive	49	51	5.7	
O=C(NCc1ccccc1)c1cnc(Nc2cccc(C(F)(F)F)c2)c2ccccc12	inactive	21			
FC(F)(F)c1ccc(Nc2nccc3ccccc23)cc1	inactive	25			
Clc1cccc(Nc2ccc3ccccc3n2)c1	inactive	58	70	5.6	
O=C(NC1CCCCC1)c1cc2ccccc2c(Nc2cccc(C(F)(F)F)c2)n1	inactive	13			
c1ccc(Sc2cnc3ccccc3c2)cc1	inactive	13			
c1ccc(Oc2nccc3ccccc23)cc1	inactive	31			
c1ccc2nc(NC3CCCCC3)ccc2c1	inactive	57	88	5.2	

Now from value to compound, other results behind:

Activity [2]	Activity [4] [%]	Compound	Emax [1] [%]	pEC50 [3]	logEC50 [5]
inactive	10	CCCCCCNc1ccc2ccccc2n1			
inactive	44	c1ccc2nc(NCC3CCCCC3)ccc2c1			
inactive	8	Oc1ccc(Nc2ccc3ccccc3n2)cc1			
inactive	38	c1ccc(Nc2ncc3ccccc3n2)cc1			
inactive	25	N#Cc1cccc(Nc2ccc3ccccc3n2)c1			
inactive	22	c1ccc2nc(NC3CCCC3)ccc2c1			
inactive	20	CN(C)c1ccc(Nc2ccc3ccccc3n2)cc1			
inactive	33	COc1cc(C(F)(F)F)ccc1Nc1ccc2ccccc2n1			
inactive	20	c1ccc(CNc2ccc3ccccc3n2)cc1			
inactive	7	c1ccc2nc(N3CCOCC3)ccc2c1			
inactive	3	CCOC(=O)c1ccc(Nc2ccc3ccccc3n2)cc1			
inactive	20	OCCc1ccc(Nc2ccc3ccccc3n2)cc1			
inactive	10	c1ccc2nc(N3CCCCC3)ccc2c1			
inactive	18	c1ccc(Cc2ccccc2Nc2ccc3ccccc3n2)cc1			
inactive	48	FC(F)(F)c1ccc(Nc2ccc3ccccc3n2)cc1			
inactive	39	c1ccc(Nc2ccc3ccccc3n2)cc1			
inactive	30	c1ccc(Nc2cnc3ccccc3n2)cc1			
